# Bioassay records (PubChem BioAssay)
# In the library only some 3.5% were active in any assay of this set; here they are far more common.
# RGS4 inh – inhibitors of human RGS4. AID 463165. B-score at 10 µM. actives 0.45% (n = 310,000). P49798. HEK293 M3R/RGS4 inducible, Fluo-4 calcium flux; active compounds read high; triggered by carbachol at its EC20;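 active = B-score, a plate-corrected calcium signal, over three deviations above library mean, with baseline fluorescence within five deviations of library mean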;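 also: RGS4 expression induced by doxycycline in cells with stable M3 receptor; B-score is computed from the integrated fluorescence ratio over baseline after carbachol; higher B-score means a larger calcium signal and so more RGS4 inhibition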
# Target sequence (P49798 whole entry, looked up): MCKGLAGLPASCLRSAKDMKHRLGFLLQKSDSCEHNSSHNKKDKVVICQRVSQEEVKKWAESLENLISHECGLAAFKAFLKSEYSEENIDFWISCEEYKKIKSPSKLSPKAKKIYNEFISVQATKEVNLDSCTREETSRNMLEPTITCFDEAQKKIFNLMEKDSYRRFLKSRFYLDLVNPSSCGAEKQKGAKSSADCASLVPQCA
# RGS4 act – RGS4 potentiation or activation; HEK293 M3R/inducible RGS4, carbachol calcium flux Fluo4; active compounds read low; B-score at 10 µM; actives 0.92% (n = 310,000);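 active = B-score of the integrated calcium signal more than 4 SD below the library mean, with starting fluorescence not abnormally high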;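 also: negative B-score means reduced calcium response which marks RGS4 activation or potentiation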
#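 Assay system: HEK293 FlpIn-TREx cells, stable M3R, doxycycline-inducible RGS4 / Probe or stimulus: carbachol, ECmax concentration / Times: overnight RGS4 induction, 30 min dye load 37 °C, 20 min compound RT / Signal: kinetic calcium fluorescence imaging with Fluo4-AM dye, 2 µM / Measure: Agonist-evoked peak-minus-minimum fluorescence over baseline, integrated ratio, B score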
# MrgX1 allo act – human MrgX1 positive allosteric modulation, primary screen; Q96LB2; MrgX1-HEK293, Fluo-4 calcium flux, FDSS; active compounds read high; B-score at 10 µM; actives 0.63% (n = 310,000); AID 588675;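 active = plate-corrected calcium response at least 3 library SD above typical, normal starting fluorescence, not activating the receptor alone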;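 also: compound read alongside a low EC10 to EC30 dose of BAM8-22 agonist; peak minus trough fluorescence over baseline measured at the second addition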
# Target sequence (Q96LB2 whole entry, looked up): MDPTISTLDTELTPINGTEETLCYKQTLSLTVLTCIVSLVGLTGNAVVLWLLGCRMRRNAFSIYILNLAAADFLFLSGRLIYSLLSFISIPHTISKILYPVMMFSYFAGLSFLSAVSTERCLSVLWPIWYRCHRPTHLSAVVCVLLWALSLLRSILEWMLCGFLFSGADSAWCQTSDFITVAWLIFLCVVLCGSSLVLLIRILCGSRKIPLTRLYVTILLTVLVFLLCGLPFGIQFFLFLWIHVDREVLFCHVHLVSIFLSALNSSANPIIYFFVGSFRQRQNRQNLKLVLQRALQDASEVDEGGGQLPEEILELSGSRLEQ
# MrgX1 antag – human MrgX1 receptor antagonism, primary screen | Q96LB2 | MRGX1-HEK293 calcium flux, Fluo-4, BAM8-22 antagonism; active compounds read low | B-score at 10 µM | actives 1.3% (n = 310,000);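 active = calcium-response B-score plate-corrected more than 3 library SD below zero, starting fluorescence within 5 deviations, no agonist response on first addition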;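 also: peak minus trough fluorescence over baseline after final BAM8-22 challenge near maximal dose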
# MrgX1 ag – activates human MrgX1 receptor signaling | Q96LB2 | MrgX1-HEK293 cells, Fluo-4 calcium fluorescence, agonist mode; active compounds read high | B-score at 10 µM | actives 0.44% (n = 310,000);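 active = calcium response B-score plate-corrected fluorescence ratio at least 3 library SD, with starting fluorescence B-score inside 5 SD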
#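 Test system: Stable human MrgX1 HEK293 cell line | Schedule: Overnight plating before 1 h dye loading | Read-out basis: Baseline-normalised fluorescence change ratio, B-scored | Detection: Kinetic calcium dye fluorescence, Fluo-4 NW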
# RGS4 act valid – RGS4 activation, validation assay; actives 89% (n = 1,100); HEK293 M3R/RGS4 inducible, carbachol calcium flux Fluo4; AID 602282; shares compounds with RGS4 act; inhibition, % at 10 µM;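 active = inhibition above 3 SD of the buffer control wells, cut at about 41% in these data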;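 also: signal is the integrated peak-minus-minimum Fluo4 fluorescence over baseline ratio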
# M3R Ca counter – activity in cells without induced RGS4 expression; shares compounds with RGS4 act; HEK293 M3R non-induced RGS4, Fluo4 calcium flux; after carbachol challenge at its EC90; inhibition, % at 10 µM; actives 82% (n = 1,100);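 active = inhibition exceeding 3 SD of buffer-only control wells, cut at about 26% in these data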;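 also: percent drop in integrated peak-minus-baseline over baseline Fluo4 ratio after carbachol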
# An asterisk follows results filed as active; i = inactive; nt = not tested or not shown.
SMILES,RGS4 inh,RGS4 act,MrgX1 allo act,MrgX1 antag,MrgX1 ag,RGS4 act valid,M3R Ca counter
CCC(C)Nc1nc(OC(C(F)(F)F)C(F)(F)F)nc(OC(C(F)(F)F)C(F)(F)F)n1 (configuration not stated),i,-7.9*,i,i,i,90*,53*
CSc1ccc(C(=O)C2CCCN(Cc3ccc(N4CCNC4=O)cc3)C2)cc1 (configuration not stated),i,-8*,i,i,i,91*,57*
Cc1ccc(Nc2cc(C)c3c(O)cccc3n2)cc1C,i,i,i,i,i,nt,nt
CN1CCN(CC(O)(c2ccc(Cl)cc2)c2ccc(Cl)cc2)CC1,i,-10*,i,i,i,92*,65*
Cc1nnc(SCC2=C(C(=O)O)N3C(=O)C(NC(=O)c4cccc(F)c4F)C3SC2)s1 (configuration not stated),i,i,i,i,i,nt,nt
O=C(Cc1ccc2ccccc2c1)Nc1ccccc1Br,i,i,i,i,i,nt,nt
Cc1ccc(NS(=O)(=O)c2cc(Br)cnc2N)cc1C,i,-8*,i,i,i,94*,94*
CC1(C)Cc2c(cnn2-c2ccc(F)cc2)C(NC(=O)CCCN2CCCCC2=O)C1 (configuration not stated),i,i,i,i,i,nt,nt
CCCCN(CCCC)S(=O)(=O)c1ccc(NC(=O)c2ccc([N+](=O)[O-])cc2Cl)cc1,i,-11*,i,i,i,86*,60*
CC(NC(=O)c1c(Cl)cnn1C)C1CCCO1 (configuration not stated),i,i,i,i,i,nt,nt
O=C(CCC1CCCN(Cc2cccc3c2OCO3)C1)NCc1ccc(F)c(F)c1 (configuration not stated),i,-9.4*,i,i,i,50*,33*
CCOc1ccccc1NC(=O)c1cccc(NC(=O)C2CCCC2)c1,i,i,i,i,i,nt,nt
Cc1ccc(-n2nc(C)cc2Nc2ncc(Cl)cc2Cl)cc1,i,-8.7*,i,i,i,92*,74*
COc1ccc(C(=O)NC(=S)NCc2ccco2)cc1,i,i,i,i,i,nt,nt
CCOC(=O)c1ccc(NC(=O)N2CCc3ccccc3C2)cc1,i,-8.9*,i,i,i,84*,44*
COCCN(C(=S)Nc1ccccc1OC)C(C)c1cccs1 (configuration not stated),i,i,i,i,i,nt,nt
COc1c(Cl)ccc(Cl)c1C(=O)NC(=S)N1CCOCC1,i,i,i,i,i,nt,nt
CCOC(=O)CCCn1ncn2c(cc3occc32)c1=O,i,i,i,i,i,nt,nt
Cc1ccc(C)c(-c2cc(C(=O)Nc3nccs3)c3ccccc3n2)c1,i,-7.7*,i,i,i,68*,0
CN(CC(=O)Nc1ccc(C#N)cc1)Cc1ccc(Cl)c(Cl)c1,i,-8.7*,i,i,i,92*,95*
CCOC(=O)N1CCN(C(=O)CNC(=O)c2ccc(Cl)cc2)CC1,i,i,i,i,i,nt,nt
CNS(=O)(=O)c1cccc(C(=O)OCc2cc(Cl)cc3c2OCOC3)c1,i,-8.6*,i,i,i,0,0
CC(CCCCC(=O)Nc1ccc(C(F)(F)F)cc1)NCCc1cnc[nH]1 (configuration not stated),i,i,i,i,i,nt,nt
c1ccc(COc2ccc(OCCCN3CCCC3)cc2)cc1,i,-11*,i,i,i,94*,57*
CCOC(=O)c1c(-c2ccccc2)oc2ccc(O)c(CN3CCN(C)CC3)c12,i,-8.1*,i,i,i,69*,49*
SMILES,RGS4 inh,RGS4 act,MrgX1 allo act,MrgX1 antag,MrgX1 ag,RGS4 act valid,M3R Ca counter
Cc1ccc(NC(=O)c2ccc([N+](=O)[O-])o2)c(C)c1,i,i,i,i,i,nt,nt
CCOc1ccc(C2C(C#N)=C(N)SC(N)=C2C#N)c(OCC)c1,i,i,i,i,i,nt,nt
Cc1nc(N2CCN(c3ccccc3O)CC2)c2c(-c3ccccc3)csc2n1,i,-11*,i,i,i,90*,34*
OCC1(Cc2ccccc2C(F)(F)F)CCN(Cc2ccc3c(c2)CCO3)CC1,i,-10*,i,i,i,55*,84*
Cc1cccc(NC(=O)C2CCN(S(=O)(=O)c3c(C)nn(C)c3C)CC2)n1,i,i,i,i,i,nt,nt
CC[C@H](C)[C@@H](C(=O)NCCCCCCCCCCC(=O)N1CCN(C(=O)OC(C)(C)C)CC1)n1cc(CCCCN=C(NC(=O)OC(C)(C)C)NC(=O)OC(C)(C)C)nn1,nt,nt,i,i,i,nt,nt
Cc1c(OCC(=O)N(C)C)ccc2c3c(c(=O)oc12)CCCCC3,i,-7.9*,i,i,i,64*,32*
Cc1nc2ccccn2c1-c1csc(Nc2cccc(O)c2)n1,i,-8.4*,nt,nt,nt,57*,0
O=C(Nc1nncs1)C1CC(=O)N(CCc2ccc(F)cc2)C1 (configuration not stated),i,i,i,i,i,nt,nt
CSc1cccc(NS(=O)(=O)c2cc(Br)cnc2N)c1,i,-7.7*,i,i,i,92*,98*
COc1ccccc1/C=C/CN1CCCC(CCC(=O)NCc2ccc(F)c(F)c2)C1 (configuration not stated),i,i,i,i,i,nt,nt
S=C1NC2=C(CCC/C2=C\c2ccccc2)C(c2ccccc2)N1 (configuration not stated),i,i,i,i,i,nt,nt
COc1ccc(OC)c(/C=N/N2CCN(c3ccc(Cl)cc3)CC2)c1,i,i,i,i,i,nt,nt
COc1ccc(/C=C/CN2CCCC(CCC(=O)NCc3ccc(F)c(F)c3)C2)cc1 (configuration not stated),i,-7.8*,i,i,i,92*,87*
CNc1nc(-c2ccccc2)[n+](-c2ccc(C)cc2)s1,i,-14*,i,i,i,97*,93*
CN(C)c1ccc(/C=C2\SC(=S)N(Nc3ncc(C(F)(F)F)cc3Cl)C2=O)cc1,i,i,13*,i,i,nt,nt
NC(=O)c1oc2ccccc2c1NC(=O)C1CC(=O)N(c2ccccc2)C1 (configuration not stated),i,i,i,i,i,nt,nt
